# Reference: ChEMBL document CHEMBL2413060, “Synthesis, biological evaluation and molecular docking studies of some pyrimidine derivatives” (2013)
# Assays:
# Format in all cases: functional
# Staphylococcus aureus [1] = experiment: Antibacterial activity against Staphylococcus aureus ATCC 6538P after 24 hrs by two-fold serial dilution method relative to ampicillin
# Staphylococcus aureus [2] = experiment: Antibacterial activity against Staphylococcus aureus ATCC 6538P after 24 hrs by two-fold serial dilution method
# Summary of the method: (§1)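 Two-fold serial broth dilution in sterile nutrient broth at 500, 250, 125, 62.5, 31.25, 15.63, 7.82 and 3.91 µg/ml, with dimethylformamide ≤2.5%. Organisms were pre-grown 24 h in broth, and 0.1 ml inoculum was added per 5 ml tube. Tubes were incubated at 37°C, 24 h for bacteria and 48 h for fungi. MIC was taken as the lowest concentration giving no turbidity.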
# Candida albicans [3] = experiment: Antifungal activity against Candida albicans ATCC 2091 assessed as diameter of inhibition zone at 1 mg/ml after 48 hrs by cup diffusion method (reference value: 22 mm); settings: ATCC 2091, 48 h, read-out: DIZ
# Shigella flexneri [4] = experiment: Antibacterial activity against Shigella flexneri ATCC 15391 assessed as diameter of inhibition zone at 1 mg/ml after 24 hrs by cup diffusion method (reference value: 17 mm); settings: ATCC 15391, 24 h, read-out: DIZ
# Staphylococcus aureus [5] = experiment: Antibacterial activity against Staphylococcus aureus ATCC 6538P assessed as diameter of inhibition zone at 1 mg/ml after 24 hrs by cup diffusion method (reference value: 15 mm); settings: read-out: DIZ
# Pseudomonas aeruginosa [6] = experiment: Antibacterial activity against Pseudomonas aeruginosa ATCC 9027 assessed as diameter of inhibition zone at 1 mg/ml after 24 hrs by cup diffusion method (reference value: 16 mm); settings: ATCC 9027, 24 h, read-out: DIZ
# NCI/ADR-RES = experiment: Cytotoxicity against human NCI/ADR-RES cells assessed as growth inhibition at 10 uM; settings: read-out: GI
# Summary of the method: (§2)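 Single-dose screen on human tumour cell lines. Growth of treated cells is expressed as percent of untreated growth, plotted as a mean graph, and reported as percent growth inhibition.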
# HCC 2998 = experiment: Cytotoxicity against human HCC2998 cells assessed as growth inhibition at 10 uM; settings: read-out: GI
# Candida albicans [7] = experiment: Antifungal activity against Candida albicans ATCC 2091 after 48 hrs by two-fold serial dilution method; settings: ATCC 2091, 48 h; summary of the method: as §1
# Candida albicans [8] = experiment: Antifungal activity against Candida albicans ATCC 2091 after 48 hrs by two-fold serial dilution method relative to clotrimazole
# T47D = experiment: Cytotoxicity against human T47D cells assessed as growth inhibition at 10 uM; settings: read-out: GI; summary of the method: as §2
# MDA-MB-435 = experiment: Cytotoxicity against human MDA-MB-435 cells assessed as growth inhibition at 10 uM; settings: read-out: GI; summary of the method: as §2
# BT-549 = experiment: Cytotoxicity against human BT549 cells assessed as growth inhibition at 10 uM; settings: read-out: GI
# Hs-578T = experiment: Cytotoxicity against human Hs578T cells assessed as growth inhibition at 10 uM; settings: read-out: GI
# PC-3 = experiment: Cytotoxicity against human PC3 cells assessed as growth inhibition at 10 uM; settings: read-out: GI; summary of the method: as §2
# MCF7 = experiment: Cytotoxicity against human MCF7 cells assessed as growth inhibition at 10 uM; settings: read-out: GI; summary of the method: as §2
# TK-10 = experiment: Cytotoxicity against human TK10 cells assessed as growth inhibition at 10 uM; settings: read-out: GI
# Summary of the method: (§3)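 Single-dose screen in a sixty-cell human tumour line panel; percent growth of treated cells relative to untreated was read and reported as percentage growth inhibition, shown as a mean graph. Compounds meeting the threshold inhibition criteria went on to five-dose testing.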
# UO-31 = experiment: Cytotoxicity against human UO31 cells assessed as growth inhibition at 10 uM; settings: read-out: GI; summary of the method: as §3
# SN12C = experiment: Cytotoxicity against human SN12C cells assessed as growth inhibition at 10 uM; settings: read-out: GI; summary of the method: as §2
# CAKI-1 = experiment: Cytotoxicity against human Caki1 cells assessed as growth inhibition at 10 uM; settings: read-out: GI
# A498 = experiment: Cytotoxicity against human A498 cells assessed as growth inhibition at 10 uM; settings: read-out: GI
# ACHN = experiment: Cytotoxicity against human ACHN cells assessed as growth inhibition at 10 uM; settings: read-out: GI
# 786-0 = experiment: Cytotoxicity against human 786-0 cells assessed as growth inhibition at 10 uM; settings: read-out: GI
# SK-OV-3 = experiment: Cytotoxicity against human SKOV3 cells assessed as growth inhibition at 10 uM; settings: read-out: GI; summary of the method: as §2
# OVCAR-8 = experiment: Cytotoxicity against human OVCAR8 cells assessed as growth inhibition at 10 uM; settings: read-out: GI; summary of the method: as §2
# OVCAR-3 = experiment: Cytotoxicity against human OVCAR3 cells assessed as growth inhibition at 10 uM; settings: read-out: GI; summary of the method: as §2
# IGROV-1 = experiment: Cytotoxicity against human IGROV1 cells assessed as growth inhibition at 10 uM; settings: read-out: GI
# UACC-62 = experiment: Cytotoxicity against human UACC62 cells assessed as growth inhibition at 10 uM; settings: read-out: GI; summary of the method: as §3
# UACC-257 = experiment: Cytotoxicity against human UACC257 cells assessed as growth inhibition at 10 uM; settings: read-out: GI; summary of the method: as §3
# SK-MEL-28 = experiment: Cytotoxicity against human SK-MEL-28 cells assessed as growth inhibition at 10 uM; settings: read-out: GI; summary of the method: as §2
# SK-MEL-2 = experiment: Cytotoxicity against human SK-MEL-2 cells assessed as growth inhibition at 10 uM; settings: read-out: GI; summary of the method: as §2
# M14 = experiment: Cytotoxicity against human M14 cells assessed as growth inhibition at 10 uM; settings: read-out: GI
# Malme-3M = experiment: Cytotoxicity against human MALME-3M cells assessed as growth inhibition at 10 uM; settings: read-out: GI
# SNB-75 = experiment: Cytotoxicity against human SNB75 cells assessed as growth inhibition at 10 uM; settings: read-out: GI; summary of the method: as §2
# SF-539 = experiment: Cytotoxicity against human SF539 cells assessed as growth inhibition at 10 uM; settings: read-out: GI; summary of the method: as §2
# SF-295 = experiment: Cytotoxicity against human SF295 cells assessed as growth inhibition at 10 uM; settings: read-out: GI; summary of the method: as §2
# HCT-116 = experiment: Cytotoxicity against human HCT116 cells assessed as growth inhibition at 10 uM; settings: read-out: GI
# NCI-H460 = experiment: Cytotoxicity against human NCI-H460 cells assessed as growth inhibition at 10 uM; settings: read-out: GI; summary of the method: as §2
# NCI-H322M = experiment: Cytotoxicity against human NCI-H322M cells assessed as growth inhibition at 10 uM; settings: read-out: GI; summary of the method: as §2
# HOP-92 = experiment: Cytotoxicity against human HOP92 cells assessed as growth inhibition at 10 uM; settings: read-out: GI
# HOP-62 = experiment: Cytotoxicity against human HOP62 cells assessed as growth inhibition at 10 uM; settings: read-out: GI
# RPMI-8226 = experiment: Cytotoxicity against human RPMI8226 cells assessed as growth inhibition at 10 uM; settings: read-out: GI; summary of the method: as §2
# CCRF-CEM = experiment: Cytotoxicity against human CCRF-CEM cells assessed as growth inhibition at 10 uM; settings: read-out: GI
# Pseudomonas aeruginosa [9] = experiment: Antibacterial activity against Pseudomonas aeruginosa ATCC 9027 after 24 hrs by two-fold serial dilution method relative to ofloxacin
# Shigella flexneri [10] = experiment: Antibacterial activity against Shigella flexneri ATCC 15391 after 24 hrs by two-fold serial dilution method relative to ofloxacin
# Shigella flexneri [11] = experiment: Antibacterial activity against Shigella flexneri ATCC 15391 after 24 hrs by two-fold serial dilution method; settings: ATCC 15391, 24 h; summary of the method: as §1
# NCI-H522 = experiment: Cytotoxicity against human NCI-H522 cells assessed as growth inhibition at 10 uM; settings: read-out: GI; summary of the method: as §2
# [12] = Cytotoxicity against human EKVX cells assessed as growth inhibition at 10 uM; settings: read-out: GI
# SR = experiment: Cytotoxicity against human SR cells assessed as growth inhibition at 10 uM; settings: read-out: GI; summary of the method: as §2
# K562 = experiment: Cytotoxicity against human K562 cells assessed as growth inhibition at 10 uM; settings: read-out: GI
# RXF 393 = experiment: Cytotoxicity against human RXF393 cells assessed as growth inhibition at 10 uM; settings: read-out: GI; summary of the method: as §2
Structure (SMILES),zone of inhibition at 1000 µg/mL (Candida albicans [3]) [mm],zone of inhibition at 1000 µg/mL (Shigella flexneri [4]) [mm],zone of inhibition at 1000 µg/mL (Staphylococcus aureus [5]) [mm],zone of inhibition at 1000 µg/mL (Pseudomonas aeruginosa [6]) [mm],inhibition of growth at 10 µM (NCI/ADR-RES) [%],inhibition of growth at 10 µM (HCC 2998) [%],inhibition of growth at 10 µM (T47D) [%],inhibition of growth at 10 µM (PC-3) [%],inhibition of growth at 10 µM (MCF7) [%],inhibition of growth at 10 µM (TK-10) [%],inhibition of growth at 10 µM (CAKI-1) [%],inhibition of growth at 10 µM (A498) [%],inhibition of growth at 10 µM (SK-OV-3) [%],inhibition of growth at 10 µM (IGROV-1) [%],inhibition of growth at 10 µM (UACC-62) [%],inhibition of growth at 10 µM (SK-MEL-2) [%],inhibition of growth at 10 µM (M14) [%],inhibition of growth at 10 µM (Malme-3M) [%],inhibition of growth at 10 µM (SNB-75) [%],inhibition of growth at 10 µM (HOP-92) [%],also measured
CSc1nc(-c2ccco2)c(C#N)c(=O)n1C,22,17,19,17,48.8,98.4,,,,,,,,,,,,,,,Activity (Staphylococcus aureus [1]): 50%; MIC (Staphylococcus aureus [2]): 125 µg/mL
N#Cc1c(-c2ccccc2)nc(SCC(O)CN2CCOCC2)nc1N1CCOCC1 (stereo not given),24,18,15,16,,,74,43.5,95,59.2,62.6,103,58.9,130,57.1,92.7,40.1,76.9,105,69.3,MIC (Candida albicans [7]): 125 µg/mL; Activity (Candida albicans [8]): 60%; inhibition of growth at 10 µM (MDA-MB-435): 47%; inhibition of growth at 10 µM (BT-549): 70.5%; inhibition of growth at 10 µM (Hs-578T): 93.8%; inhibition of growth at 10 µM (UO-31): 58.3%; inhibition of growth at 10 µM (SN12C): 42.2%; inhibition of growth at 10 µM (ACHN): 45.6%; inhibition of growth at 10 µM (786-0): 61.9%; inhibition of growth at 10 µM (OVCAR-8): 66.6%; inhibition of growth at 10 µM (OVCAR-3): 64.6%; inhibition of growth at 10 µM (UACC-257): 82.9%; inhibition of growth at 10 µM (SK-MEL-28): 40.1%; inhibition of growth at 10 µM (SF-539): 43.4%; inhibition of growth at 10 µM (SF-295): 56.4%; inhibition of growth at 10 µM (HCT-116): 42.5%; inhibition of growth at 10 µM (NCI-H460): 66%; inhibition of growth at 10 µM (NCI-H322M): 47.7%; inhibition of growth at 10 µM (HOP-62): 52%
N#Cc1c(N2CCOCC2)nc(=S)[nH]c1-c1ccco1,22,22,15,16,59.8,121,81.1,57.4,73.3,52.9,41.8,101,45,79.3,56.7,63,60.2,97.8,84.1,112,inhibition of growth at 10 µM (RPMI-8226): 57%; inhibition of growth at 10 µM (CCRF-CEM): 50.4%; Activity (Pseudomonas aeruginosa [9]): 60%; Activity (Shigella flexneri [10]): 60%; MIC (Shigella flexneri [11]): 125 µg/mL; inhibition of growth at 10 µM (SF-295): 52.6%; inhibition of growth at 10 µM (NCI-H522): 50.4%; inhibition of growth at 10 µM (NCI-H460): 49.9%; inhibition of growth at 10 µM (HOP-62): 64.2%; inhibition of growth at 10 µM [12]: 51.2%; inhibition of growth at 10 µM (SR): 82.2%
Cn1c(N2CCOCC2)nc(-c2ccc([N+](=O)[O-])cc2)c(C#N)c1=O,22,17,15,16,,,,,,,,,,40.1,,,,,,44.3,inhibition of growth at 10 µM (RPMI-8226): 39.7%; inhibition of growth at 10 µM (K562): 41.8%; inhibition of growth at 10 µM (RXF 393): 47.7%
